Measurements: ChEMBL document CHEMBL1122780, “Trequinsin, a potent new antihypertensive vasodilator in the series of 2-(arylimino)-3-alkyl-9,10-dimethoxy-3,4,6,7-tetrahydro-2H-py rim ido [6,1-a]isoquinolin-4-ones” (J Med Chem, 1984)

Columns and labels:
Rattus norvegicus [1] = experiment: Difference in systolic blood pressure of SH rats observed prior to the first application and 2 hr after the fifth application at the oral dose of 25 mg/kg was expressed as Delta BP; assay type: functional, Artery
Outline: (§1)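 Male spontaneously hypertensive rats (Wistar–Okamoto, 250–300 g, 12–16 weeks), conscious. Dosed orally once daily for 5 days in 0.9% NaCl or 0.5% carboxymethylcellulose (10 mL/kg); vehicle control group. Rats warmed at 37–38 °C for 10 min, then systolic pressure taken by tail-cuff (piezoelectric pulse detection). ΔBP = pre-first-dose minus 2 h after fifth dose; mean ± SEM, six animals.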

Felis catus [2] = experiment: Dose estimated to produce 25 mm Hg fall in mean systemic blood pressure of anesthetized cat at 10 min after administration; assay type: functional
Rattus norvegicus [3] = organism: Rattus norvegicus; experiment: Evaluated for antihypertensive activity in hypertensive(SH) rat
Felis catus [4] = experiment: Dose estimated to produce a fall in mean blood pressure of anesthetized cat at 10 min after administration; assay type: functional
Outline: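 Cats (2.5–4.0 kg, either sex), ether induction, chloralose 70 mg/kg iv maintenance. Compound in distilled water or propylene glycol given via femoral vein at 0.01–10 mg/kg. Fall in mean arterial pressure read 10 min post-dose; ED25 (dose for 25 mmHg fall) calculated from log dose–response curve.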

Rattus norvegicus [5] = organism: Rattus norvegicus; experiment: Delta BP refers to difference in systolic blood pressure of SH rats; assay type: functional, Artery; outline: as §1
Canis familiaris [6] = experiment: Hypotensive activity of compound was evaluated by measuring fall in blood pressure in dogs after administering 100 ug/kg intravenously; assay type: functional, Canis lupus familiaris
Outline: (§2)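 Mongrel dogs (10–16 kg, either sex) anesthetized with pentobarbitone sodium 35 mg/kg iv. Dosing by femoral vein catheter at 25, 50 or 100 µg/kg. Records initial BP, maximal fall in mean arterial pressure, percent hypotension and duration. Mean ± SEM, 3–8 experiments per dose.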

Canis familiaris [7] = experiment: Hypotensive activity of compound was evaluated by measuring initial blood pressure in dogs after administering 50 ug/kg intravenously; assay type: functional, Canis lupus familiaris; outline: as §2
Rattus norvegicus [8] = experiment: Difference in systolic blood pressure of SH rats observed prior to the first application and 2 hr after the fifth application at the oral dose of 5 mg/kg was expressed as Delta BP; assay type: functional, Artery; outline: as §1
Felis catus [9] = experiment: Hypotensive activity of compound was evaluated by measuring initial blood pressure in cats after administering 50 ug/kg intravenously; assay type: functional
Outline: (§3)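 Cats (2.5–4.0 kg, either sex) under ether, maintained on chloralose 70 mg/kg iv. Dosing by femoral vein catheter at 10, 25 or 50 µg/kg. Records initial BP, peak fall in mean arterial pressure, percent hypotension and response duration. Mean ± SEM, five experiments per dose.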

Canis familiaris [10] = experiment: Percent hypotension was determined in dogs after administering 25 ug/kg intravenously; assay type: functional, Canis lupus familiaris; outline: as §2
Oryctolagus cuniculus [11] = experiment: Percent hypotension was determined in rabbits after administering 25 ug/kg intravenously; assay type: functional
Outline: (§4)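 Anesthetized rabbits. Dosing by femoral vein catheter at 10, 25 or 50 µg/kg. Records initial BP, maximal fall in mean arterial pressure, percent hypotension and duration of hypotension. Mean ± SEM, 6–7 experiments per dose.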

Felis catus [12] = experiment: Hypotensive activity of compound was evaluated by measuring initial blood pressure in cats after administering 10 ug/kg intravenously; assay type: functional; outline: as §3
Canis familiaris [13] = experiment: Percent hypotension was determined in dogs after administering 100 ug/kg intravenously; assay type: functional, Canis lupus familiaris; outline: as §2
Canis familiaris [14] = experiment: Duration for hypotensive action in dogs after administering 100 ug/kg intravenously; assay type: functional, Canis lupus familiaris; outline: as §2
Felis catus [15] = experiment: Duration for hypotensive action in cats after administering 25 ug/kg intravenously; assay type: functional; outline: as §3
Felis catus [16] = experiment: Hypotensive activity of compound was evaluated by measuring fall in blood pressure in cats after administering 10 ug/kg intravenously; assay type: functional; outline: as §3
Canis familiaris [17] = experiment: Hypotensive activity of compound was evaluated by measuring fall in blood pressure in dogs after administering 25 ug/kg intravenously; assay type: functional, Canis lupus familiaris; outline: as §2
Felis catus [18] = experiment: Duration for hypotensive action in cats after administering 10 ug/kg intravenously; assay type: functional; outline: as §3
Canis familiaris [19] = experiment: Hypotensive activity of compound was evaluated by measuring initial blood pressure in dogs after administering 100 ug/kg intravenously; assay type: functional, Canis lupus familiaris; outline: as §2
Canis familiaris [20] = experiment: Duration for hypotensive action in dogs after administering 25 ug/kg intravenously; assay type: functional, Canis lupus familiaris; outline: as §2
Felis catus [21] = experiment: Percent hypotension was determined in cats after administering 10 ug/kg intravenously; assay type: functional; outline: as §3
Oryctolagus cuniculus [22] = experiment: Duration for hypotensive action in rabbits after administering 25 ug/kg intravenously; assay type: functional; outline: as §4
Oryctolagus cuniculus [23] = experiment: Hypotensive activity of compound was evaluated by measuring fall in blood pressure in rabbits after administering 50 ug/kg intravenously; assay type: functional; outline: as §4
Oryctolagus cuniculus [24] = experiment: Hypotensive activity of compound was evaluated by measuring initial blood pressure in rabbits after administering 25 ug/kg intravenously; assay type: functional; outline: as §4
Oryctolagus cuniculus [25] = experiment: Duration for hypotensive action in rabbits after administering 10 ug/kg intravenously; assay type: functional; outline: as §4
Felis catus [26] = experiment: Blood pressure lowering activity in anesthetized cats after intravenous administration of […] of compound; assay type: functional
Felis catus [27] = experiment: Hypotensive activity of compound was evaluated by measuring initial blood pressure in cats after administering 25 ug/kg intravenously; assay type: functional; outline: as §3
Felis catus [28] = experiment: Percent hypotension was determined in cats after administering 25 ug/kg intravenously; assay type: functional; outline: as §3
Oryctolagus cuniculus [29] = experiment: Percent hypotension was determined in rabbits after administering 10 ug/kg intravenously; assay type: functional; outline: as §4
Felis catus [30] = experiment: Duration for hypotensive action in cats after administering 50 ug/kg intravenously; assay type: functional; outline: as §3
Canis familiaris [31] = experiment: Percent hypotension was determined in dogs after administering 50 ug/kg intravenously; assay type: functional, Canis lupus familiaris; outline: as §2
Canis familiaris [32] = experiment: Hypotensive activity of compound was evaluated by measuring initial blood pressure in dogs after administering 25 ug/kg intravenously; assay type: functional, Canis lupus familiaris; outline: as §2
Felis catus [33] = experiment: Hypotensive activity of compound was evaluated by measuring fall in blood pressure in cats after administering 50 ug/kg intravenously; assay type: functional; outline: as §3
Felis catus [34] = experiment: Percent hypotension was determined in cats after administering 50 ug/kg intravenously; assay type: functional; outline: as §3
Canis familiaris [35] = experiment: Duration for hypotensive action in dogs after administering 50 ug/kg intravenously; assay type: functional, Canis lupus familiaris; outline: as §2
Canis familiaris [36] = experiment: Hypotensive activity of compound was evaluated by measuring fall in blood pressure in dogs after administering 50 ug/kg intravenously; assay type: functional, Canis lupus familiaris; outline: as §2
Felis catus [37] = experiment: Hypotensive activity of compound was evaluated by measuring fall in blood pressure in cats after administering 25 ug/kg intravenously; assay type: functional; outline: as §3
Oryctolagus cuniculus [38] = experiment: Duration for hypotensive action in rabbits after administering 50 ug/kg intravenously; assay type: functional; outline: as §4
[39] = Compound was tested for toxicity in mice after intraperitoneal administration; assay type: organism-based; settings: mouse, in vivo, ip
Outline: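 Mice (18–22 g), either sex. Compound dissolved in distilled water or suspended in 0.5% (carboxymethyl)cellulose and given ip at 10, 30, 100, 300 and 1000 mg/kg, 1 mL/100 g body weight. Animals observed for 48 h; approximate LD50 calculated by the Campbell and Richter method.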

Oryctolagus cuniculus [40] = experiment: Percent hypotension was determined in rabbits after administering 50 ug/kg intravenously; assay type: functional; outline: as §4
Oryctolagus cuniculus [41] = experiment: Hypotensive activity of compound was evaluated by measuring initial blood pressure in rabbits after administering 10 ug/kg intravenously; assay type: functional; outline: as §4
Oryctolagus cuniculus [42] = experiment: Hypotensive activity of compound was evaluated by measuring fall in blood pressure in rabbits after administering 10 ug/kg intravenously; assay type: functional; outline: as §4
Oryctolagus cuniculus [43] = experiment: Hypotensive activity of compound was evaluated by measuring fall in blood pressure in rabbits after administering 25 ug/kg intravenously; assay type: functional; outline: as §4
Oryctolagus cuniculus [44] = experiment: Hypotensive activity of compound was evaluated by measuring initial blood pressure in rabbits after administering 50 ug/kg intravenously; assay type: functional; outline: as §4

`COc1cc2c(cc1OC)-c1cc(N(C)c3c(F)cccc3F)nc(=O)n1CC2` gave a Delta blood pressure (Rattus norvegicus [1]) of 0 mmHg, an ED25 (Felis catus [2]) of 6 mg/kg and an Antihypertensive activity (Rattus norvegicus [3]) of 10 mg/kg. The ED25 (Felis catus [4]) was 0.03 mg/kg and the Delta blood pressure (Rattus norvegicus [5]) was 0 mmHg.
`COc1cc2c(cc1OC)-c1c/c(=N\c3c(C)cc(C)cc3C)n(C)c(=O)n1CC2.Cl` [TREQUINSIN HYDROCHLORIDE] gave a BP (Canis familiaris [6]) of 56.1 mmHg, a BP (Canis familiaris [7]) of 163.3 mmHg and a Delta blood pressure (Rattus norvegicus [8]) of -41 mmHg. It also gave a BP (Felis catus [9]) of 125 mmHg, a Hypotension (Canis familiaris [10]) of 22.9% and a Hypotension (Oryctolagus cuniculus [11]) of 29.9%. For the same compound, the BP (Felis catus [12]) was 110 mmHg, the Hypotension (Canis familiaris [13]) was 33.7% and the Duration (Canis familiaris [14]) was 140 min. It also gave a Duration (Felis catus [15]) of 45 min, a BP (Felis catus [16]) of 17 mmHg and a BP (Canis familiaris [17]) of 37.5 mmHg. The Duration (Felis catus [18]) was 16 min, the BP (Canis familiaris [19]) was 168.3 mmHg and the Duration (Canis familiaris [20]) was 50 min. The Hypotension (Felis catus [21]) was 16.8%, the Duration (Oryctolagus cuniculus [22]) was 57.8 min and the BP (Oryctolagus cuniculus [23]) was 24.2 mmHg. It also gave a BP (Oryctolagus cuniculus [24]) of 89.6 mmHg, an ED25 (Felis catus [2]) of 0.025 mg/kg and a Duration (Oryctolagus cuniculus [25]) of 20.7 min. The ED25 (Felis catus [26]) was 0.025 mg/kg, the BP (Felis catus [27]) was 116 mmHg and the Hypotension (Felis catus [28]) was 23.4%. The Hypotension (Oryctolagus cuniculus [29]) was 18.6%, the Duration (Felis catus [30]) was 82.5 min and the Hypotension (Canis familiaris [31]) was 25.4%. For the same compound, the BP (Canis familiaris [32]) was 168.8 mmHg, the BP (Felis catus [33]) was 34.2 mmHg and the Hypotension (Felis catus [34]) was 28.6%. The Duration (Canis familiaris [35]) was 98.3 min, the BP (Canis familiaris [36]) was 40.8 mmHg and the BP (Felis catus [37]) was 25.8 mmHg. The Duration (Oryctolagus cuniculus [38]) was 70 min, the LD50 [39] was 150 mg/kg and the Hypotension (Oryctolagus cuniculus [40]) was 28.5%. The BP (Oryctolagus cuniculus [41]) was 93.8 mmHg, the BP (Oryctolagus cuniculus [42]) was 17.4 mmHg and the BP (Oryctolagus cuniculus [43]) was 26.4 mmHg. The BP (Oryctolagus cuniculus [44]) was 84.2 mmHg.
